Results published in ChEMBL document CHEMBL2417474, “Synthesis, antiproliferative and anti-inflammatory activities of some novel 6-aryl-2-(p-(methanesulfonyl)phenyl)-4,5-dihydropyridazi-3(2H)-ones” (Eur J Med Chem, 2013).

Legend:
Assay type in all cases: functional
[1] = test system: UO-31; assay: Growth inhibition of human UO31 cells assessed as cell growth at 10 uM after 48 hrs by sulforhodamine B assay; details: UO-31, 48 h, read-out: Activity
Summary of the method: (§1)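 Single-dose NCI screen. Tumor lines were cultured in medium with 5% fetal calf serum and 2 mM L-glutamine, preincubated 24 h, then given compound in DMSO. After 48 h continuous exposure, cell growth was estimated by sulforhodamine B protein assay.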

[2] = test system: MDA-MB-231; assay: Growth inhibition of human MDA-MB-231 cells after 48 hrs by sulforhodamine B assay; details: MDA-MB-231, 48 h
Summary of the method: (§2)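 NCI 60-cell-line panel grown in RPMI-type medium with 5% fetal calf serum and 2 mM L-glutamine. Cells preincubated 24 h, then exposed continuously for 48 h to compound in DMSO at 10^-4 to 10^-8 M (five 10-fold levels). Growth read by SRB protein stain. GI50 is the concentration giving a 50% reduction in net protein increase relative to control cells.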

[3] = test system: CCRF-CEM; assay: Growth inhibition of human CCRF-CEM cells assessed as cell growth at 10 uM after 48 hrs by sulforhodamine B assay; details: read-out: Activity
[4] = test system: MOLT-4; assay: Growth inhibition of human MOLT4 cells assessed as cell growth at 10 uM after 48 hrs by sulforhodamine B assay; details: MOLT-4, 48 h, read-out: Activity
[5] = test system: BT-549; assay: Growth inhibition of human BT549 cells after 48 hrs by sulforhodamine B assay; details: BT-549, 48 h; summary of the method: as §2
[6] = test system: OVCAR-4; assay: Growth inhibition of human OVCAR4 cells after 48 hrs by sulforhodamine B assay; details: OVCAR-4, 48 h
Summary of the method: (§3)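 NCI 60-cell-line panel. Cells were grown in medium with 5% fetal calf serum and 2 mM L-glutamine, then preincubated 24 h in plates. Compounds were added from DMSO at five 10-fold concentrations from 100 to 0.01 µM and left on cells continuously for 48 h. Cell growth was read by sulforhodamine B protein stain. GI50 is the concentration that halves net protein increase relative to control cells.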

[7] = test system: NCI-H23; assay: Growth inhibition of human NCI-H23 cells after 48 hrs by sulforhodamine B assay; details: NCI-H23, 48 h; summary of the method: as §3
[8] = test system: COLO 205; assay: Growth inhibition of human COLO205 cells assessed as cell growth at 10 uM after 48 hrs by sulforhodamine B assay; details: COLO 205, 48 h, read-out: Activity
[9] = test system: DU-145; assay: Growth inhibition of human DU145 cells assessed as cell growth at 10 uM after 48 hrs by sulforhodamine B assay; details: DU-145, 48 h, read-out: Activity
[10] = test system: T47D; assay: Growth inhibition of human T47D cells assessed as cell growth at 10 uM after 48 hrs by sulforhodamine B assay; details: read-out: Activity; summary of the method: as §1
[11] = test system: NCI-H23; assay: Growth inhibition of human NCI-H23 cells assessed as cell growth at 10 uM after 48 hrs by sulforhodamine B assay; details: NCI-H23, 48 h, read-out: Activity
[12] = test system: KM12; assay: Growth inhibition of human KM12 cells after 48 hrs by sulforhodamine B assay; details: KM12, 48 h; summary of the method: as §2
[13] = test system: HL-60(TB); assay: Growth inhibition of human HL-60(TB) cells after 48 hrs by sulforhodamine B assay; details: HL-60, 48 h
Summary of the method: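 Part of the NCI 60-cell-line panel. Cells were grown in 1640 medium with 5% fetal calf serum and 2 mM L-glutamine, then preincubated 24 h before compound was added. Compounds in DMSO were tested at five concentrations (100, 10, 1, 0.1, 0.01 µM) with 48 h continuous exposure. Read-out was SRB protein staining; GI50 is the concentration halving the net protein increase versus control.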

[14] = test system: UACC-257; assay: Growth inhibition of human UACC257 cells assessed as cell growth at 10 uM after 48 hrs by sulforhodamine B assay; details: UACC-257, 48 h, read-out: Activity; summary of the method: as §1
[15] = test system: UACC-62; assay: Growth inhibition of human UACC62 cells assessed as cell growth at 10 uM after 48 hrs by sulforhodamine B assay; details: UACC-62, 48 h, read-out: Activity; summary of the method: as §1
[16] = test system: A549; assay: Growth inhibition of human A549/ATCC cells after 48 hrs by sulforhodamine B assay; details: A549, 48 h; summary of the method: as §2
[17] = test system: UACC-62; assay: Growth inhibition of human UACC62 cells after 48 hrs by sulforhodamine B assay; details: UACC-62, 48 h
Summary of the method: (§4)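 NCI 60-line panel. Cells were grown in medium with 5% fetal calf serum and 2 mM L-glutamine and preincubated 24 h in plates. Compound in DMSO was added at 10^-4 to 10^-8 M (five 10-fold levels), with continuous exposure for 48 h. Growth was read by SRB protein staining. GI50 is the concentration giving 50% reduction in net protein increase versus control cells.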

[18] = test system: HCT-116; assay: Growth inhibition of human HCT116 cells after 48 hrs by sulforhodamine B assay; details: HCT-116, 48 h; summary of the method: as §2
[19] = test system: UO-31; assay: Growth inhibition of human UO31 cells after 48 hrs by sulforhodamine B assay; details: UO-31, 48 h; summary of the method: as §4
[20] = Growth inhibition of human EKVX cells after 48 hrs by sulforhodamine B assay; summary of the method: as §2
[21] = Growth inhibition of human NCI-ADR-RES cells after 48 hrs by sulforhodamine B assay; summary of the method: as §3
[22] = test system: HOP-62; assay: Growth inhibition of human HOP62 cells after 48 hrs by sulforhodamine B assay; details: HOP-62, 48 h; summary of the method: as §2
[23] = test system: IGROV-1; assay: Growth inhibition of human IGROV1 cells after 48 hrs by sulforhodamine B assay; details: IGROV-1, 48 h; summary of the method: as §2
[24] = test system: SF-268; assay: Growth inhibition of human SF268 cells assessed as cell growth at 10 uM after 48 hrs by sulforhodamine B assay; details: SF-268, 48 h, read-out: Activity
[25] = test system: T47D; assay: Growth inhibition of human T47D cells after 48 hrs by sulforhodamine B assay; summary of the method: as §4
[26] = test system: SNB-19; assay: Growth inhibition of human SNB19 cells assessed as cell growth at 10 uM after 48 hrs by sulforhodamine B assay; details: SNB-19, 48 h, read-out: Activity
[27] = test system: ACHN; assay: Growth inhibition of human ACHN cells assessed as cell growth at 10 uM after 48 hrs by sulforhodamine B assay; details: read-out: Activity
[28] = test system: M14; assay: Growth inhibition of human M14 cells after 48 hrs by sulforhodamine B assay; details: M14, 48 h; summary of the method: as §2
[29] = test system: Malme-3M; assay: Growth inhibition of human MALME-3M cells assessed as cell growth at 10 uM after 48 hrs by sulforhodamine B assay; details: read-out: Activity
[30] = read-out: LC50 (the source's name)

Structure (SMILES): Cc1ccc(C2=NN(c3ccc(S(C)(=O)=O)cc3)C(=O)CC2)cc1
- growth at 10 µM [1]: 41.1%
- GI50 [2]: 0.83 µM
- LC50 [2]: > 100 µM
- TGI [2]: > 100 µM
- growth at 10 µM [3]: 14.9%
- growth at 10 µM [4]: 20.1%
- GI50 [5]: 0.6 µM
- TGI [5]: > 100 µM
- CC50 [5, 30]: > 100 µM
- GI50 [6]: > 100 µM
- LC50 [6]: > 100 µM
- TGI [6]: > 100 µM
- GI50 [7]: 2.5 µM
- TGI [7]: > 100 µM
- CC50 [7, 30]: > 100 µM
- growth at 10 µM [8]: 4.23%
- growth at 10 µM [9]: 6.77%
- growth at 10 µM [10]: 32.7%
- growth at 10 µM [11]: -19.6%
- GI50 [12]: 0.44 µM
- LC50 [12]: > 100 µM
- TGI [12]: > 100 µM
- GI50 [13]: 0.4 µM
- TGI [13]: 2.58 µM
- CC50 [13, 30]: > 100 µM
- growth at 10 µM [14]: 50.7%
- growth at 10 µM [15]: 42.9%
- GI50 [16]: 0.52 µM
- TGI [16]: > 100 µM
- CC50 [16, 30]: > 100 µM
- GI50 [17]: 0.46 µM
- LC50 (50% net cell kill concentration) [17]: > 100 µM
- TGI [17]: > 100 µM
- GI50 [18]: 0.41 µM
- LC50 (concentration killing 50% of cells) [18]: > 100 µM
- TGI [18]: > 100 µM
- GI50 [19]: 4.72 µM
- LC50 (concentration killing 50% of cells) [19]: > 100 µM
- TGI [19]: > 100 µM
- GI50 [20]: 3.02 µM
- TGI [20]: > 100 µM
- CC50 [20, 30]: > 100 µM
- GI50 [21]: 0.27 µM
- LC50 [21]: > 100 µM
- GI50 [22]: 1.3 µM
- TGI [22]: > 100 µM
- CC50 [22, 30]: > 100 µM
- GI50 [23]: 0.83 µM
- LC50 [23]: > 100 µM
- TGI [23]: > 100 µM
- growth at 10 µM [24]: 55.2%
- GI50 [25]: 2.08 µM
- LC50 [25]: > 100 µM
- TGI [25]: > 100 µM
- growth at 10 µM [26]: 55%
- growth at 10 µM [27]: 54.5%
- GI50 [28]: 0.38 µM
- TGI [28]: > 100 µM
- CC50 [28, 30]: > 100 µM
- growth at 10 µM [29]: 45.5%
